Activity and IC50 data for ten compounds are collected here from ChEMBL document CHEMBL4602651, “Development of selective mono or dual PROTAC degrader probe of CDK isoforms” (Eur J Med Chem, 2020).

Active and inactive are the calls of the source. The rule behind the calls is not given here.

Assay [1] addresses T1, Protein cereblon/Cyclin-dependent kinase 2 (Homo sapiens) (UniProt P24941+Q96SW2). Description: Protac activity at CRBN/CDK2 in AR-negative human PC3 cells assessed as induction of CDK2 protein degradation at 1 uM after 12 hrs by Western blot analysis. The conditions noted are these: PC-3. It is filed as cell-based. The procedure, abridged: (§1)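 PC-3 cells (5 × 10^5 per well) treated 12 h at single concentrations (50 nM, 500 nM, 1, 5 or 30 µM). RIPA lysates (50 µg) run on 10% SDS-PAGE and immunoblotted for CDK2, CDK5, CDK9 with β-tubulin loading control, then detected by chemiluminescence. Band intensities quantified densitometrically.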

Assay [2] concerns the target T1, Protein cereblon/Cyclin-dependent kinase 2 (Homo sapiens). Description: Protac activity at CRBN/CDK2 in AR-negative human PC3 cells assessed as induction of CDK2 protein degradation at 30 uM after 12 hrs by Western blot analysis. The conditions noted are these: PC-3. It is filed as cell-based. The method in brief:
as §1
For orientation: Immunoblotting shows a protein as a band on a membrane.

For assay [3], the target named is T2, Protein cereblon/Cyclin-dependent kinase 9 (Homo sapiens) (UniProt P50750+Q96SW2). As to the kind of experiment: Protac activity at CRBN/CDK9 in AR-negative human PC3 cells assessed as induction of CDK9 protein degradation at 30 uM after 12 hrs by Western blot analysis. Format: cell-based. The conditions noted are these: PC-3. The method in brief: (§2)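 PC-3 cells (DMEM/F12 1:1, 10% FBS, 1% pen/strep, 37 °C, 5% CO2) plated at 5 × 10^5 per well, exposed to compound for 12 h. RIPA lysates with protease inhibitors; 50 µg total protein run on 10% SDS-PAGE, transferred to PVDF, blocked in 5% milk/TBS-T. Probed with anti-CDK9 (1/1000), β-tubulin loading control, HRP secondary, chemiluminescence; bands scored as degradation detected or not.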
T2 sequence (P50750 whole entry, looked up): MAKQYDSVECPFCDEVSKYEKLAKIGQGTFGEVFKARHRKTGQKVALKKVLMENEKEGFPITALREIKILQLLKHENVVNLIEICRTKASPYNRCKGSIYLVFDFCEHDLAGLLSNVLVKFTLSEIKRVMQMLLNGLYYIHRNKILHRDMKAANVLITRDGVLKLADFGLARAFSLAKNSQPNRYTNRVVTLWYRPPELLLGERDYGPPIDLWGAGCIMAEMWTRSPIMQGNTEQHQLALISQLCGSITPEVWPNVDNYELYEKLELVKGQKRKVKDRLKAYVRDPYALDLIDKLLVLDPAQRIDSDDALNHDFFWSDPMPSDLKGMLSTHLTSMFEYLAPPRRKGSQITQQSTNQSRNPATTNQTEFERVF
T2 sequence (Q96SW2 whole entry, looked up): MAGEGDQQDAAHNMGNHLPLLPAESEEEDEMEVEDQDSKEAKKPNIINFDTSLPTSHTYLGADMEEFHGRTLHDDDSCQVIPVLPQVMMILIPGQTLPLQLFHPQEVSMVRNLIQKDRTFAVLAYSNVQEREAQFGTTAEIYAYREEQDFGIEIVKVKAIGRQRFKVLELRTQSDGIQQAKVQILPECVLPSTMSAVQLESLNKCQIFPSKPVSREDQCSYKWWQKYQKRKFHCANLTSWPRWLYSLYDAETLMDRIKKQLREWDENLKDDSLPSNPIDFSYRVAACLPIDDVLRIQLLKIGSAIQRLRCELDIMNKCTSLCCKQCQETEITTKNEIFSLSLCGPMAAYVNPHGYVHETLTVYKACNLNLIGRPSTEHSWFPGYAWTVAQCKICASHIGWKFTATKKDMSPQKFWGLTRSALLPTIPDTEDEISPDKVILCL

The target in assay [4] is T1, Protein cereblon/Cyclin-dependent kinase 2 (Homo sapiens). Description: Protac activity at CRBN/CDK2 in AR-negative human PC3 cells assessed as induction of CDK2 protein degradation at 50 nM after 12 hrs by Western blot analysis. Format: cell-based. The conditions noted are these: PC-3. The procedure, abridged:
as §1

Assay [5] deals with T2, Protein cereblon/Cyclin-dependent kinase 9 (Homo sapiens). Description: Protac activity at CRBN/CDK9 in AR-negative human PC3 cells assessed as induction of CDK9 protein degradation at 50 nM after 12 hrs by Western blot analysis. Format: cell-based. The settings on record: PC-3. The method in brief:
as §2

In assay [6] the test system is PC-3. As to the kind of experiment: Antiproliferative activity against AR-negative human PC3 cells assessed as reduction in cell viability after 5 days by CCK8 assay. The conditions noted are these: PC-3, 120 h. It is filed as functional, cell-based. The procedure, abridged: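 Cells seeded at 3 × 10^3 per well for 24 h, then dosed in 10-point, 3-fold serial dilution from 10 µM. CCK-8 added after 5 days, 4 h at 37 °C, absorbance at 450 nm. IC50 averaged from three separate determinations (at least two independent runs, duplicate wells). PC-3 grown in DMEM/F12 (1:1), LO2 in RPMI 1640, both with 10% FBS.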
On the technique in general: Formazan colour is commonly taken as a measure of viable cells.

The target in assay [7] is T3, Protein cereblon/Cyclin-dependent kinase 2/Cyclin-dependent kinase 9 (Homo sapiens, UniProt P24941+P50750+Q96SW2). As to the kind of experiment: Protac activity at CRBN/CDK2/CDK9 in AR-negative human PC3 cells assessed as induction of CDK2 protein degradation at 1 uM after 12 hrs by Western blot analysis. The conditions noted are these: PC-3. It is filed as cell-based. The method in brief: as §1

Assay [8] has as its target T3, Protein cereblon/Cyclin-dependent kinase 2/Cyclin-dependent kinase 9. Description: Protac activity at CRBN/CDK2/CDK9 in AR-negative human PC3 cells assessed as induction of CDK9 protein degradation at 1 uM after 12 hrs by Western blot analysis. It is filed as cell-based. The conditions noted are these: PC-3. The procedure, abridged:
as §1

Assay [9] has the same target. As to the kind of experiment: Protac activity at CRBN/CDK2/CDK9 in AR-negative human PC3 cells assessed as induction of CDK9 protein degradation at 30 uM after 12 hrs by Western blot analysis. It is filed as cell-based. The settings on record: PC-3. The procedure, abridged:
as §1

The target is the same in assay [10]. Description: Protac activity at CRBN/CDK2/CDK9 in AR-negative human PC3 cells assessed as induction of CDK2 protein degradation after 24 hrs by Western blot analysis. The settings on record: PC-3. It is filed as cell-based. The method in brief:
(§3)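 PC-3 cells exposed to a degrader concentration series, then immunoblotted for CDK2 and CDK9 versus β-tubulin. The figure legend gives 24 h exposure. DC50 taken as mean of 2 determinations from densitometry.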

Assay [11] shares this target. Description: Protac activity at CRBN/CDK2/CDK9 in AR-negative human PC3 cells assessed as induction of CDK9 protein degradation after 24 hrs by Western blot analysis. It is filed as cell-based. The conditions noted are these: PC-3. The procedure, abridged:
as §3

Assay [12] has the same target. Description: Protac activity at CRBN/CDK2/CDK9 in AR-negative human PC3 cells assessed as CDK2 degradation at 10^-1 to 10^3 nM after 12 hrs by Western blot analysis. The settings on record: PC-3. It is filed as cell-based.
Assay [13] shares this target. Description: Protac activity at CRBN/CDK2/CDK9 in AR-negative human PC3 cells assessed as CDK9 degradation at 10^-1 to 10^3 nM after 12 hrs by Western blot analysis. The settings on record: PC-3. Format: cell-based.

Turning to `O=C(CCC(=O)N1CCN(Cc2ccc(NC(=O)c3n[nH]cc3Nc3ncnc4[nH]ccc34)cc2)CC1)NCCCCNc1cccc2c1C(=O)N(C1CCC(=O)NC1=O)C2=O` (stereo unspecified), the result in assay [1] and in [2] was inactive. Moreover, the outcome in assay [3], in assay [4] and in assay [5] was Active. Besides, in assay [6], the IC50 came out at 1.38 µM.
Turning to `O=C(CCC(=O)N1CCC(NC(=O)c2n[nH]cc2NC(=O)c2c(Cl)cccc2Cl)CC1)NCCNc1cccc2c1C(=O)N(C1CCC(=O)NC1=O)C2=O` (stereo unspecified), the IC50 in assay [6] turned out to be 5.95 µM.
`O=C(COc1cccc2c1C(=O)N(C1CCC(=O)NC1=O)C2=O)NCCCC(=O)N1CCN(Cc2ccc(NC(=O)c3n[nH]cc3Nc3ncnc4[nH]ccc34)cc2)CC1` (stereo unspecified): the result in assay [7], in assay [8] and in [9] was Active. For the same compound, the IC50 in assay [6] is 2.21 µM.
With `O=C(CCC(=O)N1CCN(Cc2ccc(NC(=O)c3n[nH]cc3Nc3ncnc4[nH]ccc34)cc2)CC1)NCCCCCCNC(=O)COc1cccc2c1C(=O)N(C1CCC(=O)NC1=O)C2=O` (stereo unspecified), in assay [6], the IC50 is 7.3 µM. The outcome in assay [10] and in assay [11] was inactive.
For the compound `O=C(COc1cccc2c1C(=O)N(C1CCC(=O)NC1=O)C2=O)NCCCCCC(=O)N1CCN(Cc2ccc(NC(=O)c3n[nH]cc3Nc3ncnc4[nH]ccc34)cc2)CC1` (stereo unspecified), the result in assay [7], in assay [4], in [5], in assay [8] and in assay [9] was Active. In assay [6], the IC50 turned out to be 0.54 µM.
In the case of `O=C(CCC(=O)N1CCN(Cc2ccc(NC(=O)c3n[nH]cc3Nc3ncnc4[nH]ccc34)cc2)CC1)NCCNc1cccc2c1CN(C1CCC(=O)NC1=O)C2=O` (stereo unspecified), the result in [12] and in [13] was Active.
Consider `O=C(CCC(=O)N1CCN(Cc2ccc(NC(=O)c3n[nH]cc3Nc3ncnc4[nH]ccc34)cc2)CC1)NCCCCNC(=O)COc1cccc2c1C(=O)N(C1CCC(=O)NC1=O)C2=O` (stereo unspecified), for which, in assay [6], the IC50 worked out at 13.4 µM. The result in [10] and in assay [11] was inactive.
For `O=C(CCC(=O)N1CCN(Cc2ccc(NC(=O)c3n[nH]cc3Nc3ncnc4[nH]ccc34)cc2)CC1)NCCCOCCOCCOCCCNC(=O)COc1cccc2c1C(=O)N(C1CCC(=O)NC1=O)C2=O` (stereo unspecified), the IC50 in [6] stood at 18.3 µM. The outcome in assay [10] and in [11] was inactive.
For the compound `O=C(CCC(=O)N1CCC(NC(=O)c2n[nH]cc2NC(=O)c2c(Cl)cccc2Cl)CC1)NCCCCCCNc1cccc2c1C(=O)N(C1CCC(=O)NC1=O)C2=O` (stereo unspecified), the IC50 in assay [6] came to 14.6 µM.
Consider `O=C(CCC(=O)N1CCN(Cc2ccc(NC(=O)c3n[nH]cc3Nc3ncnc4[nH]ccc34)cc2)CC1)NCCNc1ccc2c(c1)C(=O)N(C1CCC(=O)NC1=O)C2=O` (stereo unspecified), for which the outcome in assay [12] and in [13] was Active.

One may read the IC50 as the point on the concentration scale where inhibition reaches its midpoint.
